ChEMBL document CHEMBL1765051 (J Med Chem, 2011)
In brackets after ≈: the same amount, converted by molar mass. Blank lines part the entries; values can stand above or below the molecule they belong to.

Assays:
[1] = test system: Human immunodeficiency virus 1; assay: Antiviral activity against HIV1 3B harboring reverse transcriptase Y188H mutant infected in human CEM cells assessed as inhibition of syncytia formation; type: functional, organism-based; details: Human immunodeficiency virus 1, 3B, CCRF-CEM
[2] = target: Human immunodeficiency virus type 1 reverse transcriptase (Human immunodeficiency virus 1, UniProt Q72547); assay: Inhibition of wild type HIV-1 reverse transcriptase-mediated polymerization reaction after 30 mins
[3] = test system: Human immunodeficiency virus 1; assay: Antiviral activity against HIV1 3B harboring reverse transcriptase L100I mutant infected in human CEM cells assessed as inhibition of syncytia formation; type: functional, organism-based; details: Human immunodeficiency virus 1, 3B, CCRF-CEM
[4] = test system: Human immunodeficiency virus 1; assay: Ratio of EC50 for HIV1 3B harboring reverse transcriptase N136A/Q/K mutant to EC50 for wild type HIV1 3B; type: functional
[5] = test system: Human immunodeficiency virus 1; assay: Ratio of EC50 for HIV1 3B harboring reverse transcriptase K103N mutant to EC50 for wild type HIV1 3B; type: functional
[6] = test system: Human immunodeficiency virus 1; assay: Antiviral activity against wild type HIV1 3B infected in human CEM cells assessed as inhibition of syncytia formation; type: functional, organism-based; details: Human immunodeficiency virus 1, 3B, CCRF-CEM
[7] = test system: Human immunodeficiency virus 1; assay: Ratio of EC50 for HIV1 3B harboring reverse transcriptase Y181C mutant to EC50 for wild type HIV1 3B; type: functional
[8] = test system: Human immunodeficiency virus 1; assay: Antiviral activity against HIV1 3B harboring reverse transcriptase K103N mutant infected in human CEM cells assessed as inhibition of syncytia formation; type: functional, organism-based; details: Human immunodeficiency virus 1, 3B, CCRF-CEM
[9] = test system: Human immunodeficiency virus 1; assay: Ratio of EC50 for HIV1 3B harboring reverse transcriptase G190E mutant to EC50 for wild type HIV1 3B; type: functional
[10] = test system: Human immunodeficiency virus 1; assay: Ratio of EC50 for HIV1 3B harboring reverse transcriptase L100I mutant to EC50 for wild type HIV1 3B; type: functional
[11] = test system: Human immunodeficiency virus 1; assay: Antiviral activity against HIV1 3B harboring reverse transcriptase G190E mutant infected in human CEM cells assessed as inhibition of syncytia formation; type: functional, organism-based; details: Human immunodeficiency virus 1, 3B, CCRF-CEM
[12] = Inhibition of HIV-1 reverse transcriptase […] and E138K mutant-mediated polymerization reaction after 30 mins; set-up: species or system Human immunodeficiency virus 1
In short: (§1)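 Recombinant mutant HIV-1 RT started reactions containing 50 mM Tris-HCl pH 7.8, 5 mM DTT, 300 mM glutathione, 0.5 mM EDTA, 150 mM KCl, 5 mM MgCl2, BSA, 0.06% Triton X-100, 2.8 μM [3H]dGTP, 0.1 mM poly(rC)/oligo(dG) and varying compound. Incubated 30 min at 37°C, stopped with yeast RNA/pyrophosphate/TCA, acid-insoluble radioactivity counted; IC50 = 50% polymerization inhibition; mean ± SD, ≥2 independent experiments.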

[13] = test system: Human immunodeficiency virus 1; assay: Antiviral activity against HIV1 3B harboring reverse transcriptase Y181C mutant infected in human CEM cells assessed as inhibition of syncytia formation; type: functional, organism-based; details: Human immunodeficiency virus 1, 3B, CCRF-CEM
[14] = test system: Human immunodeficiency virus 2; assay: Antiviral activity against wild type HIV2 infected in human CEM cells assessed as inhibition of syncytia formation; type: functional, organism-based; details: Human immunodeficiency virus 2, CCRF-CEM
[15] = target: Human immunodeficiency virus type 1 reverse transcriptase (Human immunodeficiency virus 1, UniProt Q72547, E138K); assay: Inhibition of HIV-1 reverse transcriptase E138K mutant-mediated polymerization reaction after 30 mins; in short: as §1
[16] = test system: Human immunodeficiency virus 1; assay: Antiviral activity against HIV1 3B harboring reverse transcriptase N136A/Q/K mutant infected in human CEM cells assessed as inhibition of syncytia formation; type: functional, organism-based; details: Human immunodeficiency virus 1, 3B, CCRF-CEM
[17] = test system: Human immunodeficiency virus 1; assay: Ratio of EC50 for HIV1 3B harboring reverse transcriptase V106A mutant to EC50 for wild type HIV1 3B; type: functional
[18] = test system: Human immunodeficiency virus 1; assay: Antiviral activity against HIV1 3B harboring reverse transcriptase V179N mutant infected in human CEM cells assessed as inhibition of syncytia formation; type: functional, organism-based; details: Human immunodeficiency virus 1, 3B, CCRF-CEM
[19] = test system: Human immunodeficiency virus 1; assay: Antiviral activity against HIV1 3B harboring reverse transcriptase E138D mutant infected in human CEM cells assessed as inhibition of syncytia formation; type: functional, organism-based; details: Human immunodeficiency virus 1, 3B, CCRF-CEM
[20] = test system: Human immunodeficiency virus 1; assay: Antiviral activity against HIV1 3B harboring reverse transcriptase V106A mutant infected in human CEM cells assessed as inhibition of syncytia formation; type: functional, organism-based; details: Human immunodeficiency virus 1, 3B, CCRF-CEM
[21] = test system: Human immunodeficiency virus 1; assay: Ratio of EC50 for HIV1 3B harboring reverse transcriptase E138K mutant to EC50 for wild type HIV1 3B; type: functional
[22] = test system: Human immunodeficiency virus 1; assay: Ratio of EC50 for HIV1 3B harboring reverse transcriptase Y188H mutant to EC50 for wild type HIV1 3B; type: functional
[23] = test system: Human immunodeficiency virus 1; assay: Antiviral activity against HIV1 3B harboring reverse transcriptase Y181I mutant infected in human CEM cells assessed as inhibition of syncytia formation; type: functional, organism-based; details: Human immunodeficiency virus 1, 3B, CCRF-CEM
[24] = test system: Human immunodeficiency virus 1; assay: Ratio of EC50 for HIV1 3B harboring reverse transcriptase Y181I mutant to EC50 for wild type HIV1 3B; type: functional
[25] = target: Human immunodeficiency virus type 1 reverse transcriptase (Human immunodeficiency virus 1, UniProt Q72547, K101E); assay: Inhibition of HIV-1 reverse transcriptase K101E mutant-mediated polymerization reaction after 30 mins; in short: as §1
[26] = test system: Human immunodeficiency virus 1; assay: Antiviral activity against wild type HIV1 infected in human CEM cells assessed as inhibition of syncytia formation; type: functional, organism-based; details: Human immunodeficiency virus 1, CCRF-CEM
[27] = test system: Human immunodeficiency virus 1; assay: Antiviral activity against HIV1 3B harboring reverse transcriptase Y188L mutant infected in human CEM cells assessed as inhibition of syncytia formation; type: functional, organism-based; details: Human immunodeficiency virus 1, 3B, CCRF-CEM
[28] = test system: Human immunodeficiency virus 1; assay: Ratio of EC50 for HIV1 3B harboring reverse transcriptase Y188L mutant to EC50 for wild type HIV1 3B; type: functional
[29] = test system: Human immunodeficiency virus 1; assay: Antiviral activity against HIV1 3B harboring reverse transcriptase E138K mutant infected in human CEM cells assessed as inhibition of syncytia formation; type: functional, organism-based; details: Human immunodeficiency virus 1, 3B, CCRF-CEM

SMILES: Cc1cn([C@@H]2O[C@H](CO[Si](C)(C)C(C)(C)C)[C@@]3(OS(=O)(=O)C=C3N)[C@H]2O[Si](C)(C)C(C)(C)C)c(=O)n(C)c1=O
- EC50 [1]: > 3.3 µg/mL
- IC50 [2]: 2400 nM
- EC50 [3]: 0.07 µg/mL (≈ 0.116 µM)
- Ratio EC50 [4]: 30
- Ratio EC50 [5]: 7
- EC50 [6]: 0.03 µg/mL (≈ 0.0497 µM)
- Ratio EC50 [7]: 30
- EC50 [8]: 0.23 µg/mL (≈ 0.381 µM)
- Ratio EC50 [9]: 30
- Ratio EC50 [10]: 7
- EC50 [11]: > 10 µg/mL
- IC50 [12]: > 100 µg/mL
- EC50 [13]: 2 µg/mL (≈ 3.31 µM)
- EC50 [14]: > 250000 nM
- IC50 [15]: > 166000 nM
- EC50 [16]: > 50 µg/mL
- Ratio EC50 [17]: 30
- EC50 [18]: 0.22 µg/mL (≈ 0.364 µM)
- EC50 [19]: 0.01 µg/mL (≈ 0.0166 µM)
- EC50 [20]: 1.9 µg/mL (≈ 3.15 µM)
- Ratio EC50 [21]: 30
- Ratio EC50 [22]: 30
- EC50 [23]: > 10 µg/mL
- Ratio EC50 [24]: 30
- IC50 [25]: > 166000 nM
- EC50 [26]: 40 nM
- EC50 [27]: > 10 µg/mL
- Ratio EC50 [28]: 30
- EC50 [29]: > 3 µg/mL

SMILES: Cc1cn([C@@H]2O[C@H](CO[Si](C)(C)C(C)(C)C)[C@@]3(OS(=O)(=O)C=C3N)[C@H]2O[Si](C)(C)C(C)(C)C)c(=O)[nH]c1=O
- EC50 [1]: > 3.3 µg/mL
- EC50 [3]: 0.07 µg/mL (≈ 0.119 µM)
- Ratio EC50 [4]: 30
- Ratio EC50 [5]: 7
- EC50 [6]: 0.03 µg/mL (≈ 0.0509 µM)
- Ratio EC50 [7]: 30
- EC50 [8]: 0.23 µg/mL (≈ 0.39 µM)
- Ratio EC50 [9]: 30
- Ratio EC50 [10]: 7
- EC50 [11]: > 10 µg/mL
- IC50 [12]: > 100 µg/mL
- EC50 [13]: 2 µg/mL (≈ 3.39 µM)
- EC50 [14]: > 20000 nM
- IC50 [15]: > 170000 nM
- EC50 [16]: > 50 µg/mL
- Ratio EC50 [17]: 30
- EC50 [18]: 0.22 µg/mL (≈ 0.373 µM)
- EC50 [19]: 0.01 µg/mL (≈ 0.017 µM)
- EC50 [20]: 1.9 µg/mL (≈ 3.22 µM)
- Ratio EC50 [21]: 30
- Ratio EC50 [22]: 30
- EC50 [23]: > 10 µg/mL
- Ratio EC50 [24]: 30
- IC50 [25]: ≥ 170000 nM
- EC50 [27]: > 10 µg/mL
- Ratio EC50 [28]: 30
- EC50 [29]: > 3 µg/mL

SMILES: CNC(=O)c1cnnn1[C@@H]1O[C@H](CO[Si](C)(C)C(C)(C)C)[C@@]2(OS(=O)(=O)C=C2N)[C@H]1O[Si](C)(C)C(C)(C)C
- EC50 [14]: > 7000 nM
- EC50 [26]: 80 nM

SMILES: CC1=CN([C@@H]2O[C@H](CO[Si](C)(C)C(C)(C)C)[C@@]3(OS(=O)(=O)C=C3N)[C@H]2O[Si](C)(C)C(C)(C)C)C(=O)NC1
- EC50 [14]: > 10000 nM
- EC50 [26]: 100 nM

SMILES: CC(C)(C)[Si](C)(C)OC[C@H]1O[C@@H](n2cnc3c(N)ncnc32)[C@H](O[Si](C)(C)C(C)(C)C)[C@]12OS(=O)(=O)C=C2N
- EC50 [14]: > 10000 nM
- EC50 [26]: 50 nM

SMILES: Nc1nc2c(ncn2[C@H]2CC[C@@H](COP(=O)(O)OP(=O)(O)OP(=O)(O)O)O2)c(=O)[nH]1 [DIDEOXY GUANOSINE TRIPHOSPHATE]
- IC50 [2]: 224 nM
- IC50 [12]: 0.14 µg/mL
- IC50 [15]: 224 nM
- IC50 [25]: 244 nM

Now from value to molecule:

- EC50 [14]: > 7000 nM
- EC50 [26]: 28 nM
SMILES: Cc1cn([C@@H]2O[C@H](CO[Si](C)(C)C(C)(C)C)[C@@]3(OS(=O)(=O)C=C3NC(=O)C(N)=O)[C@H]2O[Si](C)(C)C(C)(C)C)c(=O)n(C)c1=O

- EC50 [14]: > 35000 nM
- EC50 [26]: 5800 nM
SMILES: Cc1cn([C@@H]2O[C@H](CO[Si](C)(C)C(C)(C)C)[C@@]3(OC(=O)N=C3N)[C@H]2O[Si](C)(C)C(C)(C)C)c(=O)n(C)c1=O

- EC50 [14]: > 2000 nM
- EC50 [26]: 170 nM
SMILES: Cc1cn([C@@H]2O[C@H](CO[Si](C)(C)C(C)(C)C)[C@@]3(OS(=O)(=O)C=C3N)[C@H]2O[Si](C)(C)C(C)(C)C)c(=O)[nH]c1=S

- EC50 [14]: > 10000 nM
SMILES: CNC(=O)CCCCn1c(=O)c(C)cn([C@@H]2O[C@H](CO[Si](C)(C)C(C)(C)C)[C@@]3(OS(=O)(=O)C=C3N)[C@H]2O[Si](C)(C)C(C)(C)C)c1=O

- EC50 [14]: > 150000 nM
- EC50 [26]: 60 nM
SMILES: Cn1cnc2c(ncn2[C@@H]2O[C@H](CO[Si](C)(C)C(C)(C)C)[C@@]3(OS(=O)(=O)C=C3N)[C@H]2O[Si](C)(C)C(C)(C)C)c1=O

- EC50 [14]: > 7000 nM
- EC50 [26]: 5300 nM
SMILES: Cc1cn([C@@H]2O[C@H](CO[Si](C)(C)C(C)(C)C)[C@@]3(NS(=O)(=O)N=C3N)[C@H]2O[Si](C)(C)C(C)(C)C)c(=O)n(C)c1=O

- IC50 [2]: 3300 nM
- EC50 [14]: > 2000 nM
- EC50 [26]: 150 nM
SMILES: Cc1cn([C@@H]2O[C@H](CO[Si](C)(C)C(C)(C)C)[C@]3(C=CS(=O)(=O)O3)[C@H]2O[Si](C)(C)C(C)(C)C)c(=O)n(C)c1=O
